Results published in ChEMBL document CHEMBL1649480, “Farnesol-induced apoptosis in Candida albicans” (2009).
Calls of active or inactive are those of the source.

How the values were obtained:
Candida albicans [1] = experiment: Downregulation of carboxymethylenebutenolidase expression in Candida albicans SC5314 at 200 uM after 24 hrs by MALDI-TOF MS; assay type: functional, organism-based
Outline: (§1)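 Overnight YNB-glucose SC5314 culture, PBS-washed, adjusted to OD600 0.1 and treated 24 h with 40 or 200 μM farnesol (methanol in controls). Proteomes were compared with untreated cells by 2D SDS-PAGE and MALDI-TOF MS, searched against NCBI nonredundant database. Spots were counted as changed at ≥1.5-fold in three independent experiments.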

Candida albicans [2] = experiment: Upregulation of Coproporphyrinogen III oxidase expression in Candida albicans SC5314 at 40 uM after 24 hrs by MALDI-TOF MS; assay type: functional, organism-based; outline: as §1
Candida albicans [3] = experiment: Antiproliferative activity against Candida albicans SC5314 assessed as cell killing after 24 hrs by MTS assay; assay type: functional
Outline: (§2)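 SC5314 grown overnight in YNB (pH 7.0) with 50 mM glucose at 30°C, 120 rpm, washed in PBS. Suspensions at 1 × 10⁷ cells/ml exposed to farnesol at final 0, 10, 40, 100, 200, 300 μM for 24 h at 30°C with shaking, with methanol vehicle controls. MTS reagent added for 4 h at 37°C, A490 read, and % killed cells calculated.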

Candida albicans [4] = experiment: Downregulation of Glyceraldehyde-3-phosphate dehydrogenase expression in Candida albicans SC5314 at 40 uM after 24 hrs by MALDI-TOF MS; assay type: functional, organism-based; outline: as §1
Candida albicans [5] = experiment: Upregulation of Putative mitochondrial aconitate hydratase expression in Candida albicans SC5314 at 40 uM after 24 hrs by MALDI-TOF MS; assay type: functional, organism-based
Outline: (§3)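 SC5314 grown overnight at 30°C, 120 rpm, in yeast nitrogen base (pH 7.0) with 50 mM glucose. Cells were washed in PBS and adjusted to OD600 0.1, then treated 24 h with farnesol from a methanol dilution; controls received methanol. Proteomes of treated and untreated cells were compared by 2-D SDS-PAGE and MALDI-TOF MS, with ProFound searches of the NCBI nonredundant database. Spots changed at least 1.5-fold in three independent experiments were counted.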

Candida albicans [6] = experiment: Downregulation of GRE3 expression in Candida albicans SC5314 at 40 uM after 24 hrs by MALDI-TOF MS; assay type: functional, organism-based; outline: as §1
Candida albicans [7] = experiment: Upregulation of 6-Phosphogluconate dehydrogenase expression in Candida albicans SC5314 at 40 uM after 24 hrs by MALDI-TOF MS; assay type: functional, organism-based; outline: as §1
Candida albicans [8] = experiment: Antiproliferative activity against Candida albicans SC5314 assessed as cell killing at 10 uM after 24 hrs by MTS assay; assay type: functional; outline: as §2
Candida albicans [9] = experiment: Upregulation of Alcohol dehydrogenase expression in Candida albicans SC5314 at 40 uM after 24 hrs by MALDI-TOF MS; assay type: functional, organism-based; outline: as §1
Candida albicans [10] = experiment: Upregulation of POR1 expression in Candida albicans SC5314 at 200 uM after 24 hrs by MALDI-TOF MS; assay type: functional, organism-based; outline: as §3
Candida albicans [11] = experiment: Downregulation of Dihydroxy acid dehydratase expression in Candida albicans SC5314 at 200 uM after 24 hrs by MALDI-TOF MS; assay type: functional, organism-based; outline: as §1
Candida albicans [12] = experiment: Upregulation of Putative aspartate aminotransferase expression in Candida albicans SC5314 at 200 uM after 24 hrs by MALDI-TOF MS; assay type: functional, organism-based; outline: as §3
Candida albicans [13] = experiment: Upregulation of Putative mitochondrial […] expression in Candida albicans SC5314 at 200 uM after 24 hrs by MALDI-TOF MS; assay type: functional, organism-based; outline: as §3
Candida albicans [14] = experiment: Downregulation of S-adenosylmethionine synthase expression in Candida albicans SC5314 at 200 uM after 24 hrs by MALDI-TOF MS; assay type: functional, organism-based; outline: as §1
Candida albicans [15] = experiment: Increase in MCA1 expression in Candida albicans SC5314 at 100 uM after 4 hrs by quantitative PCR analysis; assay type: functional, organism-based
Outline: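 Log-phase SC5314 exposed 4 h to farnesol (methanol vehicle control). cDNA diluted 1:20 and run in SYBR green real-time PCR: 15 min 95°C, then 35 cycles of 95°C 1 min, 58°C 30 s, 72°C 30 s, with a melt curve check. MCA1 level was calculated by 2^−ΔΔCT against ACT1 and RPP2B reference genes.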

Candida albicans [16] = experiment: Induction of apoptosis in Candida albicans SC5314 assessed as mitochondrial degradation at 100 uM after 3 hrs by Fluorescence analysis; assay type: functional
Outline: (§4)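 Farnesol-exposed SC5314 (40, 100, 200 μM; methanol control, H2O2 positive control) stained with a MitoPT mitochondrial permeability transition dye per kit instructions. Cells imaged by confocal microscopy: red mitochondrial aggregates in healthy cells, dispersed green signal in apoptotic cells. Percentage of cells with degradation was recorded.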

Candida albicans [17] = experiment: Induction of ROS accumulation in mitochondria of Candida albicans SC5314 at 100 uM after 3 hrs by Fluorescence analysis; assay type: functional
Outline: (§5)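 Cells were exposed 3 h to 40, 100 or 200 μM farnesol, with methanol control and H2O2 positive control. Washed cells were stained 30 min in the dark with a mix of dichlorodihydrofluorescein diacetate, propidium iodide and calcofluor white, then washed and viewed by confocal microscopy. % green (ROS) cells of all cells was scored, with red (necrotic) cells scored separately.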

Candida albicans [18] = experiment: Upregulation of Acetyl-CoA hydrolase/transferase expression in Candida albicans SC5314 at 200 uM after 24 hrs by MALDI-TOF MS; assay type: functional, organism-based; outline: as §1
Candida albicans [19] = experiment: Downregulation of Translational elongation factor 1 expression in Candida albicans SC5314 at 40 uM after 24 hrs by MALDI-TOF MS; assay type: functional, organism-based; outline: as §1
Candida albicans [20] = experiment: Induction of ROS accumulation in mitochondria of Candida albicans SC5314 after 3 hrs by Fluorescence analysis; assay type: functional, organism-based; outline: as §5
Candida albicans [21] = experiment: Induction of apoptosis in Candida albicans SC5314 assessed as mitochondrial degradation at 200 uM after 3 hrs by Fluorescence analysis; assay type: functional; outline: as §4
Candida albicans [22] = experiment: Upregulation of Aldose reductase expression in Candida albicans SC5314 at 200 uM after 24 hrs by MALDI-TOF MS; assay type: functional, organism-based; outline: as §1
Candida albicans [23] = experiment: Upregulation of Heat shock protein 60 expression in Candida albicans SC5314 at 200 uM after 24 hrs by MALDI-TOF MS; assay type: functional, organism-based; outline: as §1
Candida albicans [24] = experiment: Downregulation of Enolase expression in Candida albicans SC5314 at 40 uM after 24 hrs by MALDI-TOF MS; assay type: functional, organism-based; outline: as §1
Candida albicans [25] = experiment: Downregulation of NADH:quinone oxidoreductase expression in Candida albicans SC5314 at 200 uM after 24 hrs by MALDI-TOF MS; assay type: functional, organism-based; outline: as §1
Candida albicans [26] = experiment: Downregulation of ATP synthase subunit D expression in Candida albicans SC5314 at 200 uM after 24 hrs by MALDI-TOF MS; assay type: functional, organism-based; outline: as §1
Candida albicans [27] = experiment: Upregulation of Glutathione reductase expression in Candida albicans SC5314 at 200 uM after 24 hrs by MALDI-TOF MS; assay type: functional, organism-based; outline: as §1
Candida albicans [28] = experiment: Downregulation of Glyceraldehyde-3-phosphate dehydrogenase expression in Candida albicans SC5314 at 200 uM after 24 hrs by MALDI-TOF MS; assay type: functional, organism-based; outline: as §1
Candida albicans [29] = experiment: Upregulation of Catalase A expression in Candida albicans SC5314 at 40 uM after 24 hrs by MALDI-TOF MS; assay type: functional, organism-based; outline: as §1

Measured: Activity

CC(C)=CCC/C(C)=C/CC/C(C)=C/CO [FARNESOL]
95%: Candida albicans [21]
93%: Candida albicans [16]
<10%: Candida albicans [8]
80%: Candida albicans [17]
inactive: Candida albicans [15]
60%: Candida albicans [3]
active: all other assays above
